Measurements: ChEMBL document CHEMBL1154933, “2-Aminothiadiazole inhibitors of AKT1 as potential cancer therapeutics” (Bioorg Med Chem Lett, 2010)
Calls of active or inactive are those of the source. The rule behind the calls is not given here.

Key:
[1] = Inhibition of PKA
[2] = molecular target: T1, RAC-alpha serine/threonine-protein kinase (Homo sapiens, UniProt P31749); test: Inhibition of AKT1 after 10 mins by [gamma33]ATP assay
[3] = molecular target: Cyclin-dependent kinase 2 (Homo sapiens, UniProt P24941); test: Inhibition of CDK2
[4] = Selectivity ratio of IC50 for CDK2 to IC50 for AKT1
[5] = molecular target: T1, RAC-alpha serine/threonine-protein kinase; test: Inhibition of human AKT1 in human U87MG cells assessed as PRAS40 phosphorylation after 1 hr by ELISA; format: cell-based, U-87MG ATCC
Method in brief: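 U87MG cells in 5% FBS medium were incubated with threefold serial dilutions of inhibitor for 1 h at 37 °C, then lysed. Phospho-PRAS40 (Thr246) was quantified by ELISA and normalized to total PRAS40. Mean ± SD where n ≥ 3.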

[6] = molecular target: T1, RAC-alpha serine/threonine-protein kinase; test: Inhibition of human AKT1 in human MDA-MB-468 cells assessed as phosphorylation-mediated nuclear translocation of GFP-tagged FKHRL1 by fluorescence microscopy; format: cell-based
Method in brief: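 MDA-MB-468 cells stably expressing GFP-tagged FKHRL1 were treated with threefold serial dilutions of compound. Nuclear translocation of the fusion protein was scored by fluorescence microscopy. Mean ± SD where n ≥ 3, some values from a single run.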

[7] = Half life in Sprague-Dawley rat at 1 mg/kg, iv; format: ADME, organism-based; parameters: dose 1 mg/kg, route intravenous; settings: in vivo
Method in brief: (§1)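 Male Sprague-Dawley rats, n = 3, given a single iv dose in 100% DMSO, at 1 mg/kg or 2 mg/kg depending on compound. Clearance, half-life and steady-state volume of distribution were taken from plasma exposure after the iv dose.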

[8] = Volume of distribution at steady state in Sprague-Dawley rat at 1 mg/kg, iv; format: ADME, organism-based; parameters: dose 1 mg/kg, route intravenous; settings: in vivo, read-out: Vdss; method in brief: as §1
[9] = Clearance in Sprague-Dawley rat at 1 mg/kg, iv; format: ADME, organism-based; parameters: dose 1 mg/kg, route intravenous; settings: in vivo; method in brief: as §1
[10] = Cmax in Sprague-Dawley rat at 10 mg/kg, po; format: ADME, organism-based; parameters: dose 10 mg/kg, route oral; settings: in vivo
Method in brief: (§2)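 Male Sprague-Dawley rats, n = 3, dosed orally at 10 mg/kg in 25% PEG 400/[…]. Cmax was taken from the oral exposure. Bioavailability was derived against the separate iv arm, which was 2 mg/kg in 100% DMSO.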

Mus musculus [11] = test: Inhibition of HGF-stimulated AKT signaling pathway in BALB/c mouse liver assessed as reduction in phosphorylated FKHRL1 level ip dosed 1 hr before HGF challenge and measured after 5 mins by Western blot analysis; format: functional, organism-based
[12] = Oral bioavailability in Sprague-Dawley rat at 10 mg/kg; format: ADME, organism-based; settings: in vivo; method in brief: as §2
[13] = Half life in Sprague-Dawley rat at 2 mg/kg, iv; format: ADME, organism-based; parameters: dose 2 mg/kg, route intravenous; settings: in vivo; method in brief: as §1
[14] = Volume of distribution at steady state in Sprague-Dawley rat at 2 mg/kg, iv; format: ADME, organism-based; parameters: dose 2 mg/kg, route intravenous; settings: in vivo, read-out: Vdss; method in brief: as §1
[15] = Cytotoxicity against human U87MG cells after 3 days by alamar blue staining; format: functional, cell-based, U-87MG ATCC; settings: U-87 MG, 72 h
Method in brief: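 U-87 glioblastoma cells seeded at 6000 cells/well and exposed to compound over a concentration series for 3 days. Viability read by alamarBlue staining, run in triplicate, and EC50 derived.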

Mus musculus [16] = test: Inhibition of HGF-stimulated AKT signaling pathway in BALB/c mouse liver assessed as reduction in phosphorylated FKHRL1 level at 30 mg/kg, ip dosed up to 6 hrs before HGF challenge and measured after 5 mins by Western blot analysis; format: functional, organism-based; parameters: dose 30 mg/kg
[17] = molecular target: T2, Serine/threonine-protein kinase Sgk1 (Homo sapiens, UniProt O00141); test: Inhibition of SGK1
T2 sequence (O00141 whole entry): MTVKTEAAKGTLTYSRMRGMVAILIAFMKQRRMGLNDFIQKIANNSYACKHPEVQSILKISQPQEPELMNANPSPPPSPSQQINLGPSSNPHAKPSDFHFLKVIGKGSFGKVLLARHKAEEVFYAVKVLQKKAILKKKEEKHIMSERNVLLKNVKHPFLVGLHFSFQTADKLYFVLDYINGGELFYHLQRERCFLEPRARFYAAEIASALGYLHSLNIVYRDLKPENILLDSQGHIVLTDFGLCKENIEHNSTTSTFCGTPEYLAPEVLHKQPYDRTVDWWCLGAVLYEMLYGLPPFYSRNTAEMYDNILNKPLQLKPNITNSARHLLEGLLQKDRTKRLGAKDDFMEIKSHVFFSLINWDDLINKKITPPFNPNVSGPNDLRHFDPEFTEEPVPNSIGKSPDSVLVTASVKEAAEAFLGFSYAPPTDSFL

[18] = Clearance in Sprague-Dawley rat at 2 mg/kg, iv; format: ADME, organism-based; parameters: dose 2 mg/kg, route intravenous; settings: in vivo; method in brief: as §1

T1 sequence (P31749 whole entry): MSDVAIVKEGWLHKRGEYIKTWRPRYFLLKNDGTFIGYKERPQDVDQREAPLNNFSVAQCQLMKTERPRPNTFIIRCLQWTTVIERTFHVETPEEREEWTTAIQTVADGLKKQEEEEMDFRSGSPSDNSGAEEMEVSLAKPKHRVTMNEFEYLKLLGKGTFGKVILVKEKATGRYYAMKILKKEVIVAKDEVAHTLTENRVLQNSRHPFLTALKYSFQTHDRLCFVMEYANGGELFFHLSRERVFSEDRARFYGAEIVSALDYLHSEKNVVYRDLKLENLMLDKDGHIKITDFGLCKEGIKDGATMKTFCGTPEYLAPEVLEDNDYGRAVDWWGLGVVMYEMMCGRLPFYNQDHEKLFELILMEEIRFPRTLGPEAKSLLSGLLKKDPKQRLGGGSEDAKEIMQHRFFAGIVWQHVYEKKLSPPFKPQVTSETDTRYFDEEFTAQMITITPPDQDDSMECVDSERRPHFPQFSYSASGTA

IC50 [1]	IC50 [2]	IC50 [3]	SMILES	also measured
230 nM	38 nM		Cc1n[nH]c2ccc(-c3nnc(NC[C@@H](N)Cc4cccc(F)c4)s3)cc12	
215 nM	198 nM	104 nM	Cc1n[nH]c2ccc(-c3nnc(NC[C@@H](N)Cc4ccccc4F)s3)cc12	
11 nM	8.9 nM	72 nM	Cc1n[nH]c2ccc(-c3nnc(NC[C@@H](N)Cc4ccc(Cl)cc4)s3)cc12	
43 nM	18 nM	70 nM	Cc1n[nH]c2ccc(-c3nnc(NC[C@@H](N)Cc4ccc(Cl)cc4Cl)s3)cc12	
6.5 nM	6.1 nM	35 nM	Cc1n[nH]c2ccc(-c3nnc(NC[C@@H](N)Cc4cccc(C(F)(F)F)c4)s3)cc12	
117 nM	25 nM		N[C@H](CNc1nnc(-c2ccc3[nH]ncc3c2)s1)Cc1cccc(C(F)(F)F)c1	
247 nM	491 nM	198 nM	Cc1n[nH]c2ccc(-c3nnc(NC[C@@H](N)Cc4ccccc4C(F)(F)F)s3)cc12	
15 nM	19 nM	17 nM	Cc1n[nH]c2ccc(-c3nnc(NC[C@@H](N)Cc4cccc(Cl)c4)s3)cc12	
237 nM	181 nM	135 nM	N[C@H](CNc1nnc(-c2ccc3[nH]nc(C4CC4)c3c2)s1)Cc1ccc(C(F)(F)F)cc1	
158 nM	40 nM	323 nM	N[C@H](CNc1nnc(-c2ccc3[nH]ncc3c2)s1)Cc1ccc(Cl)cc1Cl	Ratio IC50 [4]: 8
13 nM	5.5 nM	17 nM	Cc1n[nH]c2ccc(-c3nnc(NC[C@@H](N)Cc4ccc(C(F)(F)F)cc4)s3)cc12	IC50 [5]: 357 nM; IC50 [6]: 333 nM; half-life [7]: 4.1 h; Vd [8]: 13.7 L/kg; clearance [9]: 46.7 mL/min/kg
106 nM	47 nM	57 nM	Cc1n[nH]c2ccc(-c3nnc(NC[C@@H](N)Cc4ccccc4Cl)s3)cc12	
8 nM	3 nM	53 nM	N[C@H](CNc1nnc(-c2ccc3cnccc3c2)s1)Cc1ccc(C(F)(F)F)cc1	Cmax [10]: 430 ng/mL; IC50 [5]: 247 nM; inhibition (Mus musculus [11]): Dose-dependent effect; IC50 [6]: 695 nM; bioavailability [12]: 20%; half-life [13]: 3.8 h; Vd [14]: 3.8 L/kg; EC50 [15]: 380 nM; inhibition (Mus musculus [16]): Active; IC50 [17]: 2200 nM; clearance [18]: 25 mL/min/kg; Ratio IC50 [4]: 20
274 nM	280 nM	607 nM	Cc1cc2cc(-c3nnc(NC[C@@H](N)Cc4ccc(C(F)(F)F)cc4)s3)ccc2cn1	
27 nM	14 nM	19 nM	Cc1n[nH]c2ccc(-c3nnc(NC[C@@H](N)Cc4ccc(F)c(F)c4)s3)cc12	
	370 nM		CCc1n[nH]c2ccc(-c3nnc(NC[C@@H](N)Cc4ccccc4)s3)cc12	
368 nM	413 nM	79 nM	N[C@H](CNc1nnc(-c2ccc3[nH]nc(-c4ccccc4)c3c2)s1)Cc1cccc(C(F)(F)F)c1	
54 nM	76 nM	72 nM	Cc1n[nH]c2ccc(-c3nnc(NC[C@@H](N)Cc4ccccc4)s3)cc12	
	> 2200 nM		Cc1n[nH]c2ccc(-c3nnc(NC[C@H](N)Cc4ccccc4)s3)cc12	
108 nM	6 nM	24 nM	N[C@H](CNc1nnc(-c2ccc3[nH]ncc3c2)s1)Cc1ccc(C(F)(F)F)cc1	IC50 [5]: 444 nM; IC50 [6]: 154 nM; Ratio IC50 [4]: 4; half-life [7]: 2.5 h; Vd [8]: 13.3 L/kg; clearance [9]: 81.7 mL/min/kg
157 nM	24 nM	41 nM	N[C@H](CNc1nnc(-c2ccc3[nH]ncc3c2)s1)Cc1ccc(Cl)cc1	
373 nM	368 nM	74 nM	N[C@H](CNc1nnc(-c2ccc3[nH]ncc3c2)s1)Cc1ccc(F)cc1	
